Bioassay records (PubChem BioAssay)
Only a selection was taken, and hits are over-represented in it overall.
Lmaj promast: inhibitors of Leishmania major promastigote growth. Leishmania major promastigotes, resazurin fluorescence viability. 200,000 compounds, 9% hits. inhibition, % at 10 µM; in the data active = inhibition above about 50%;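 note: promastigotes grown with compound for 44 hours at 28 °C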
MPTP inh: inhibitors of mitochondrial permeability transition pore; isolated mouse mitochondria, Ca2+ swelling absorbance, 30 min; 360,000 compounds, 1.4% hits; inhibition, % at 10 µM; AID 602449;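 active = inhibition of 50% or more, scaled per plate between neutral and stimulator controls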;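 note: 0% = DMSO wells given calcium and 100% = 1 mM EGTA wells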
Hep lipid drop: modulators of hepatic lipid droplet formation | AML12 mouse hepatocytes, oleate lipid droplets, BODIPY imaging | AID 1656 | 240,000 compounds, 0.4% hits | inhibition, % at 6.5 µM;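 active = lipid droplet intensity inhibited by at least 50%, with more than 500 cells counted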
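Material – mouse AML12 hepatocyte cell line, fixed after treatment · Compound dosing – one dose, 6.5 µM compound · Times – compound with oleate, overnight · Measured by – Image-based BODIPY and DAPI two-channel analysis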
DTT redox prof: compounds producing H2O2 with reducing agent – biochemical, NIH compound library profiling, artefact control for MLSCN library redox annotation, primary screen. DTT-dependent redox cycling H2O2, phenol red/HRP absorbance; 100% = 100 µM peroxide control, 0% = buffer. activation, % at 10 µM. 200,000 compounds, 0.03% hits;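 active = activation of at least 50% relative to the plate's high and low controls in the primary single-dose screen; inactive = activation below 50%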;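 note: compound incubated with DTT at 0.8 mM final as the reducing agent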
T cruzi repl: T. cruzi replication inhibition | T. cruzi beta-gal in NIH3T3, luminescence, 90 h | inhibition, % (no concentration beside the values) | 300,000 compounds, 1.4% hits | AID 1885;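 active = mean inhibition across valid replicates above about 55%, limit read from the data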;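 note: signal also drops with host cell toxicity which is not excluded here; 0% = plate median of DMSO wells and 100% = zero luminescence signal; higher percent means less beta-gal luminescence so fewer parasites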
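Incubation – ≥90 h infection period, 3 h prior cell attachment · System – NIH/3T3 fibroblasts plus reporter T. cruzi · Doses – compound pinned at 50 nL/well, DMSO · Read-out basis – percent inhibition of parasite-derived β-gal signal · Signal – luminescent β-galactosidase signal after 60 min lysis · Also added – 5000 T. cruzi trypomastigotes/well · Medium – Low-serum DMEM with 2% FBS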
Lmaj promast 1uM: L. major promastigote growth inhibition, 1 uM repeat | resazurin fluorescence, 48 h | shares compounds with Lmaj promast | AID 1258 | 1,100 compounds, 13% hits | inhibition, % at 1 µM;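 active = inhibition above about 50% in both repeat tests, limit read from the data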
Hep lipid conf: confirmation of inhibitors of hepatic lipid droplet formation; shares compounds with Hep lipid drop; AML12 mouse hepatocytes, BODIPY lipid droplet imaging; droplets induced with 100 µM oleic acid; inhibition, % at 5.2 µM; 870 compounds, 65% hits; AID 463183;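 active = inhibition of lipid droplet metric at least 50%, with more than 300 cells in each of four replicates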;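 note: plate controls were DMSO with oleic acid for no effect and 5 µM Triacsin-C for full effect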
AML12 cytotox: counter-screen for cytotoxicity in AML12 mouse hepatocytes; shares compounds with Hep lipid drop; 870 compounds, 3% hits; DAPI nuclear morphology cytotoxicity imaging; active compounds read high; cells fed 100 µM oleate overnight; z-score at 5 µM; in the data active = z-score above about 6.3;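 note: compound exposure lasted overnight at 37 °C before fixation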
AML12 tox conf: AML12 hepatocyte cytotoxicity, confirmed | shares compounds with Hep lipid drop | AML12 mouse hepatocyte viability, ATP luminescence; cells loaded with 100 µM oleic acid | cytotoxicity, % at 50 µM | 530 tested, under 10 active;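 active = cytotoxicity above 50% in each of four replicates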;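 note: compound exposure lasted overnight at 37 °C before the ATP read; 0% = DMSO-treated cells and 100% = wells with no cells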
MPTP counter: mitochondrial membrane potential, counter-screen; AID 624504; isolated mitochondria, Rhodamine 123 fluorescence; 5,000 compounds, 78% hits; shares compounds with MPTP inh; inhibition, % at 10 µM; in the data active = inhibition above about 22%;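 note: 0% = DMSO vehicle and 100% = positive control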
Active calls of the source: *.

For CCCCCCCCCCCCCCCCn1cc[n+](C)c1 the results were Lmaj promast 101*, MPTP inh 58*, Hep lipid drop -28, DTT redox prof -2, T cruzi repl 67*, Lmaj promast 1uM 99* and MPTP counter 99*.
`C[C@H]1CC[C@H]2C(=O)N3[C@H](c4cccc(N5CCCC5=O)c4)[C@@H](C)CC[C@H]3C(=O)N2[C@@H]1c1cccc(N2CCCC2=O)c1` gave Lmaj promast 82*, Hep lipid drop -27, DTT redox prof 0, T cruzi repl 48 and Lmaj promast 1uM -14.
`Cc1ccc([N+](=O)[O-])cc1N=Nc1c(-c2ccc([N+](=O)[O-])cc2)[nH]n(C(N)=S)c1=O` gave Lmaj promast 88*, MPTP inh 99*, Hep lipid drop 22, DTT redox prof -2, T cruzi repl 31, Lmaj promast 1uM -5 and MPTP counter 69*.
COc1ccc(C(=O)Nc2sc3c(c2C(=O)NCc2ccco2)CCCC3)cc1OC was read as Lmaj promast -5, MPTP inh -3, Hep lipid drop 69*, DTT redox prof 1, T cruzi repl 36, Hep lipid conf 105*, AML12 cytotox -0.42 and AML12 tox conf 7.
`COc1ccc(-[n+]2c(C)cc(/C=C3\Sc4ccccc4N3C)cc2C)cc1` gave Lmaj promast 101*, MPTP inh 95*, Hep lipid drop -91, DTT redox prof 0, T cruzi repl 43, Lmaj promast 1uM 101* and MPTP counter 97*.
O=C(CSc1nc2cc(Cl)ccc2s1)NC1CCCc2ccccc21 (stereo unspecified) was read as Lmaj promast 2, MPTP inh 0, Hep lipid drop -26, DTT redox prof 0 and T cruzi repl -10.
O=C(Cc1cccc2ccccc12)Nc1c(F)cccc1F was read as MPTP inh 0, Hep lipid drop 55*, T cruzi repl -4, Hep lipid conf 82*, AML12 cytotox -0.75 and AML12 tox conf 9.
CNC(=O)C[C@@H]1C(=O)N(c2ccc(Br)cc2)CC1(C)C was read as MPTP inh 0.
NCCCCCc1nnc(SCc2cccc(Cl)c2)o1 was read as Lmaj promast 98*, MPTP inh -4, DTT redox prof 1, T cruzi repl -4 and Lmaj promast 1uM -6.
`CC(=O)c1c(OCC(=O)O)ccc2c(C)cc(=O)oc12` gave Lmaj promast 0, MPTP inh -2, Hep lipid drop -1, DTT redox prof 0 and T cruzi repl -9.
NNc1nc(Nc2ccc([N+](=O)[O-])cc2)nc(N2CCCCCC2)n1 was read as MPTP inh 1, Hep lipid drop -4 and T cruzi repl 49.
`CCn1c(-c2ccc(N(C)C)cc2)nc2ccccc21` gave Lmaj promast 97*, MPTP inh 4, DTT redox prof 3, T cruzi repl 58* and Lmaj promast 1uM 22.
For CN(C)CCCN(C(=O)c1ccc(S(=O)(=O)N2CCc3ccccc3C2)cc1)c1nc2ccc(F)cc2s1 the results were MPTP inh 3, Hep lipid drop -27 and T cruzi repl 25.
Cc1cc(C)n(-c2nc(N(c3ccccc3)c3ccccc3)nc(-n3nc(C)cc3C)n2)n1 was read as Lmaj promast 54*, MPTP inh 80*, Hep lipid drop 57*, DTT redox prof 2, T cruzi repl 17, Hep lipid conf 69*, AML12 cytotox 4.8, AML12 tox conf 93* and MPTP counter 2.
CCOc1ccc(-n2nnnc2-c2nc3ccccc3s2)cc1 was read as Lmaj promast -3, MPTP inh 1, Hep lipid drop 1, DTT redox prof 0 and T cruzi repl 0.
